Source: PubChem (several laboratories)
Ecoli tolC = growth inhibitors of E. coli BW25113 tolC mutant; growth inhibition, % at 10 µM (by protocol); AID 573; actives 2.2% (n = 65,000); OD615;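 active = growth inhibition at or above a cutoff equal to the mean over every tested compound plus 3 SD, cut at about 60% in these data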;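 note: growth measured after 20 h incubation at 37 °C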
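Material: E. coli BW25113 ΔtolC::kan, tolC deletion mutant strain. Measure: percent growth inhibition. Schedule: 37 °C, 20 h exposure. Doses: single-point testing at 10 µM. Signal: A615 absorbance measurement. Buffer or medium: kanamycin-containing LB broth (50 µg/mL).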
PLAP act = activators of human placental alkaline phosphatase. P05187. actives 1.2% (n = 96,000). activation fold at 20 µM. purified PLAP enzyme, luminescent substrate read-out; active compounds read high; in the data active = activation fold above about 2
HePTP inhibitor = human HePTP phosphatase inhibition | actives 0.64% (n = 110,000) | inhibition, % at 20 µM | AID 521 | recombinant HePTP phosphatase activity, OD absorbance; in the data active = inhibition above about 50%;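 note: plate controls were vehicle for no effect and reference inhibitor for full effect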
Target sequence (P35236 whole entry, looked up): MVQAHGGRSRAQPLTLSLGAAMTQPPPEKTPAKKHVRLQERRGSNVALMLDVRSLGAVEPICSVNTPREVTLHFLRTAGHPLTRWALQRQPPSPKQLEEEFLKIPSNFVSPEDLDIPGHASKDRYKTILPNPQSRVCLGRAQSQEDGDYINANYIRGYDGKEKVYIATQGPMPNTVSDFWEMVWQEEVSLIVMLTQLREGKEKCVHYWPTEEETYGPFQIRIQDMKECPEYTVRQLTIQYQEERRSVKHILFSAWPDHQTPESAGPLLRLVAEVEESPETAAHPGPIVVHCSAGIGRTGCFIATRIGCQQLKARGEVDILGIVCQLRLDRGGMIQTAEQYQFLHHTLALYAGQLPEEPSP
E coli WT exp = growth inhibitors of E. coli BW25113 wild type. AID 710. OD600 absorbance. actives 0.15% (n = 98,000). growth inhibition, % at 100 µM;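 active = growth inhibition above about 50% at one test dose, limit read from the data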;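 note: growth measured after 20 h incubation at 37 °C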
PostGolgi yeast = growth inhibition of a yeast mutant, post-Golgi transport screen. post-Golgi transport phenotypic cell assay. inhibition, % at 10 µM. actives 0.9% (n = 98,000);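 note: yeast cells grown in 1536-well plates; yeast grown about 18 h at 30C before absorbance read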
PostGolgi ctrl = inhibits growth of the yeast control strain | efflux-deficient yeast background strain, growth absorbance A615, 16 h | inhibition, % at 10 µM | actives 5% (n = 98,000) | AID 738
* = called active by the depositor. The list is not random: actives were taken first. Their share in the collection is about 5.4%. Cut-off read from the data, not from the text of the source, unless noted: active = inhibition above about 30%; inactive = the rest.

Cc1cccc(S(=O)(=O)C(C#N)c2nc3ccccc3nc2N2CC(C)OC(C)C2)c1 (stereo not given) was read as Ecoli tolC 62.3*, PLAP act 1.4, HePTP inhibitor -0.6, E coli WT exp -4.0, PostGolgi yeast 1.1 and PostGolgi ctrl 10.8.
For CCc1nc(N2CCCCC2)c2oc3ccccc3c2n1 the results were Ecoli tolC 100.0*, PLAP act 1.4, HePTP inhibitor 3.2, E coli WT exp -6.0, PostGolgi yeast -1.3 and PostGolgi ctrl 21.0.
`CCOC(=O)C1CCN(Cc2ccc(F)cc2)CC1` gave Ecoli tolC -5.7 and HePTP inhibitor 5.7.
CCS(=O)(=O)N1CCC(NC(=O)C2CCCCC2)CC1 was read as Ecoli tolC 2.6, PLAP act 1, HePTP inhibitor -2.2, E coli WT exp 3.0, PostGolgi yeast 13.9 and PostGolgi ctrl 1.4.
Screening COc1ccc(Nc2nc(N3CCCCC3)c3ccccc3n2)cc1 returned PLAP act 1.1, E coli WT exp 1.0, PostGolgi yeast 59.2* and PostGolgi ctrl 86.2*.
Cc1ccc(CN2CCSc3ccc(C(=O)N4CCN(c5ncccn5)CC4)cc32)cc1 was read as Ecoli tolC 68.5*, PLAP act 1.1, HePTP inhibitor 3.0, E coli WT exp -12.0, PostGolgi yeast 2.0 and PostGolgi ctrl 64.4*.
`COc1ccc(C2C(C(=O)Nc3ccc4c(c3)OCCO4)c3ccccc3C(=O)N2C)cc1` (stereo not given) gave PLAP act 0.9, E coli WT exp 1.0, PostGolgi yeast 2.5 and PostGolgi ctrl 31.2*.
CCCC(=O)Nc1ccc2c(c1)nc(CN1CCCC1)n2C was read as PLAP act 0.8, E coli WT exp 5.0, PostGolgi yeast 7.4 and PostGolgi ctrl -3.6.
O=C(NC1CCCCCCC1)C1CCN(c2nc3ccccc3o2)CC1 was read as Ecoli tolC 6.1, PLAP act 1.7, HePTP inhibitor 8.9, E coli WT exp 2.0, PostGolgi yeast 4.7 and PostGolgi ctrl 65.9*.
`Nc1c(-c2ccc(Cl)cc2)cnc2ncnn12` gave PLAP act 1.2, E coli WT exp 6.0, PostGolgi yeast -4.2 and PostGolgi ctrl 13.9.
Screening CCOC(=O)C1CCCn2c1nc1sc3c(c1c2=O)CCCC3 (stereo not given) returned Ecoli tolC -1.0, PLAP act 1.4, HePTP inhibitor -8.6, E coli WT exp 14.0, PostGolgi yeast -6.6 and PostGolgi ctrl 38.2*.
For CCOc1cc(S(=O)(=O)N2CCN(c3ccc(F)cc3)CC2)c(OCC)cc1-n1cnnn1 the results were Ecoli tolC -3.1, PLAP act 1, HePTP inhibitor -4.8, E coli WT exp -1.0, PostGolgi yeast 3.2 and PostGolgi ctrl 82.5*.
`Cc1cc(C)c2[nH]c(=O)c(CN(Cc3ccco3)C(=O)C3CCCO3)cc2c1` (stereo not given) gave Ecoli tolC -0.9, PLAP act 1, HePTP inhibitor 8.4, E coli WT exp 1.0, PostGolgi yeast 6.0 and PostGolgi ctrl 0.0.
CC(C)C(C)NC(=O)COc1ccc(-c2ccccc2)cc1 (stereo not given) was read as PLAP act 0.8, E coli WT exp -7.0, PostGolgi yeast 32.0* and PostGolgi ctrl 18.4.
CC1CCN(C(C(=O)Nc2ccc3c(c2)OCO3)c2ccccc2)CC1 (stereo not given) was read as Ecoli tolC 7.3, PLAP act 2.2*, HePTP inhibitor 5.5, E coli WT exp 3.0, PostGolgi yeast -0.6 and PostGolgi ctrl 5.5.
For Cc1sc(NC(=O)C2CC=CCC2C(=O)O)c(C#N)c1C (stereo not given) the results were HePTP inhibitor 30.5.
Screening COc1ccc(C/C(O)=C(\C#N)c2nc3ccccc3[nH]2)cc1OC returned Ecoli tolC 5.3, PLAP act 2.7*, HePTP inhibitor 2.0, E coli WT exp -10.0, PostGolgi yeast 14.3 and PostGolgi ctrl -4.6.
COC(=O)C1=C(N)Oc2cc(C)n(CC3CCCO3)c(=O)c2C1c1ccc(Cl)c(Cl)c1 (stereo not given) was read as PLAP act 1.8, E coli WT exp -4.0, PostGolgi yeast 0.5 and PostGolgi ctrl 14.4.
Cc1sc2nc(CN(C(=O)c3cccs3)C3CCCC3)[nH]c(=O)c2c1C was read as Ecoli tolC 41.5, PLAP act 1.4, HePTP inhibitor -5.2, E coli WT exp -1.0, PostGolgi yeast 0.2 and PostGolgi ctrl 34.1*.
`CCNc1nc(NC(C)C)nc(SCCOc2ccc(C)cc2)n1` gave PLAP act 1, E coli WT exp -5.0, PostGolgi yeast 4.5 and PostGolgi ctrl 31.0*.
Screening CN(C(=O)c1cnc(N2CCN(c3ncccn3)CC2)c2ccccc12)c1ccc(Cl)cc1 returned Ecoli tolC 19.4, PLAP act 1.2, HePTP inhibitor 3.7, E coli WT exp -26.0, PostGolgi yeast -2.6 and PostGolgi ctrl 73.3*.
COc1cc2c(cc1NS(=O)(=O)c1ccc([N+](=O)[O-])cc1)oc1ccccc12 was read as HePTP inhibitor -1.0.
Screening Cc1noc(C)c1CSc1nnc(-c2ccccc2)n1N returned PLAP act 0.9, E coli WT exp 1.0, PostGolgi yeast 3.8 and PostGolgi ctrl 0.4.
For CCn1c(Cn2nnc(-c3ccccc3)n2)nnc1SCc1ccc(Cl)c(Cl)c1 the results were Ecoli tolC 73.3*, PLAP act 1.4, HePTP inhibitor 1.2, E coli WT exp -30.0, PostGolgi yeast 2.1 and PostGolgi ctrl 45.6*.
`CCCOc1ccc(C(=O)Nc2scc(-c3ccc(Cl)cc3)c2C(=O)OC)cc1` gave HePTP inhibitor -4.6.
O=C(Oc1cccc(Nc2ncnc3ccccc23)c1)c1ccccc1Cl was read as PLAP act 1.2, E coli WT exp -20.0, PostGolgi yeast -1.3 and PostGolgi ctrl 69.4*.
`Cc1ccc(OCC(=O)Nc2cccc3c2CCCC3)c(Br)c1` gave HePTP inhibitor -5.4.
Screening CC(=O)c1ccc2c(c1)c1ccccc1n2C returned HePTP inhibitor 2.7.
`CCc1nc2sc3ccccc3c(=O)c2c(=O)n1CCOC` gave PLAP act 1.1, E coli WT exp 4.0, PostGolgi yeast -10.4 and PostGolgi ctrl -19.7.
COc1ccc(NC(=S)NNC(=O)OC(C)(C)C)cc1OC was read as PLAP act 2.5*, E coli WT exp 5.0, PostGolgi yeast -9.1 and PostGolgi ctrl -1.6.
Screening O=C(C1CCN(S(=O)(=O)N2CCOCC2)CC1)N1CCOCC1 returned Ecoli tolC -19.9, PLAP act 0.9, HePTP inhibitor 4.8, E coli WT exp -7.0, PostGolgi yeast 0.0 and PostGolgi ctrl 30.7*.
CCc1cc(C)cc(OCCOc2ccc(/C=c3\sc4nc5ccccc5n4c3=O)cc2)c1 was read as HePTP inhibitor -7.0.
Screening O=C(COc1ccccc1Cl)NNC(=O)C1CCCO1 (stereo not given) returned PLAP act 2*, E coli WT exp 10.0, PostGolgi yeast 7.4 and PostGolgi ctrl 3.7.
For Cc1ccc(NC(=S)NNC(=O)c2ccco2)cc1 the results were PLAP act 1.8, E coli WT exp -5.0, PostGolgi yeast -7.9 and PostGolgi ctrl -4.6.
OC(c1ccc(OCc2ccccc2)cc1)c1nnc(-c2ccccc2)o1 (stereo not given) was read as PLAP act 0.8, E coli WT exp -9.0, PostGolgi yeast -3.9 and PostGolgi ctrl 26.2.
For COc1ccc(Br)cc1C(=O)O the results were Ecoli tolC -7.8, PLAP act 1.3, HePTP inhibitor 8.3, E coli WT exp 4.0, PostGolgi yeast 1.1 and PostGolgi ctrl 0.0.
For CC(NS(=O)(=O)c1cccc(Cl)c1)C(=O)Nc1ccc(-c2nc3ccccc3s2)cc1 (stereo not given) the results were PLAP act 1.1, E coli WT exp -8.0, PostGolgi yeast -4.8 and PostGolgi ctrl 10.3.
